The source of these data is ChEMBL document CHEMBL1641466, “Structure based evolution of a novel series of positive modulators of the AMPA receptor” (Bioorg Med Chem Lett, 2011).

Data set [1] in a line: Cmax in Wistar rat cerebrospinal fluid at 2 mg/kg, ip. It is filed as ADME, organism-based. More on the design: dose 2 mg/kg, route intraperitoneal. In a few lines: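 Wistar BRL rats dosed 2 mg/kg i.p.; drug concentration measured in CSF to gauge CNS exposure, Cmax reported.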
The nature of data set [2]: Permeability from basolateral to apical side of human Caco2 cells. It is filed as ADME, cell-based. The following applies: Caco-2, read-out: permeability. (Passage across Caco-2 layers is used to estimate intestinal permeability.)
The nature of data set [3]: Intrinsic clearance in rat microsomes assessed per mg of protein. It is filed as ADME, Microsome.
In a further data set the target is Glutamate receptor 2 (Homo sapiens, UniProt P42262). The data set can be described thus: Modulatory activity at GluA2 receptor LBD.
A short description of data set [4]: Intrinsic clearance in human microsomes assessed per mg of protein. It is filed as ADME, Microsome.
A short description of data set [5]: Half life in Wistar rat at 2 mg/kg, iv and 10 mg/kg, po. The following applies: in vivo. The data set is classed as ADME, organism-based.
Data set [6] is described as follows: Clearance in Wistar rat at 2 mg/kg, iv and 10 mg/kg, po. The data set is classed as ADME, organism-based. The following applies: in vivo.
The nature of data set [7]: Volume of distribution at steady state in Wistar rat at 2 mg/kg, iv and 10 mg/kg, po. The data set is classed as ADME, organism-based. To be noted: in vivo, read-out: Vdss.
Data set [8] in a line: Permeability from apical to basolateral side of human Caco2 cells. The data set is classed as ADME, cell-based. The following applies: Caco-2, read-out: permeability.
A short description of data set [9]: Solubility of the compound. It is filed as physicochemical.
Data set [10] can be described thus: Bioavailability in Wistar rat at 2 mg/kg, iv and 10 mg/kg, po. It is filed as ADME, organism-based. To be noted: in vivo.
The test system of a further data set is Hepatocyte. The data set can be described thus: Metabolic stability in rat hepatocytes assessed per cells. The data set is classed as ADME, cell-based.
Data set [11] in a line: Bioavailability in Wistar rat at 1 mg/kg, iv and 5 mg/kg, po. The data set is classed as ADME, organism-based. To be noted: in vivo. In a few lines:
(§1)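 Wistar BRL rats; pharmacokinetics from 1 mg/kg i.v. and 5 mg/kg p.o. dosing; plasma clearance, half-life and oral bioavailability (F%) derived.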

Data set [12] can be described thus: Plasma concentration in Wistar rat at 1 mg/kg, iv and 5 mg/kg, po. The data set is classed as ADME, organism-based.
Data set [13] is described as follows: Half life in Wistar rat at 1 mg/kg, iv and 5 mg/kg, po. It is filed as ADME, organism-based. To be noted: in vivo. In short, it runs like this:
as §1

pEC50: −log10 of the molar value. Values after ≈ are worked out from the molar mass of the structure shown. Some results are limits rather than exact numbers.

Chain of Glutamate receptor 2 (P42262 whole entry, the tested form may be a part): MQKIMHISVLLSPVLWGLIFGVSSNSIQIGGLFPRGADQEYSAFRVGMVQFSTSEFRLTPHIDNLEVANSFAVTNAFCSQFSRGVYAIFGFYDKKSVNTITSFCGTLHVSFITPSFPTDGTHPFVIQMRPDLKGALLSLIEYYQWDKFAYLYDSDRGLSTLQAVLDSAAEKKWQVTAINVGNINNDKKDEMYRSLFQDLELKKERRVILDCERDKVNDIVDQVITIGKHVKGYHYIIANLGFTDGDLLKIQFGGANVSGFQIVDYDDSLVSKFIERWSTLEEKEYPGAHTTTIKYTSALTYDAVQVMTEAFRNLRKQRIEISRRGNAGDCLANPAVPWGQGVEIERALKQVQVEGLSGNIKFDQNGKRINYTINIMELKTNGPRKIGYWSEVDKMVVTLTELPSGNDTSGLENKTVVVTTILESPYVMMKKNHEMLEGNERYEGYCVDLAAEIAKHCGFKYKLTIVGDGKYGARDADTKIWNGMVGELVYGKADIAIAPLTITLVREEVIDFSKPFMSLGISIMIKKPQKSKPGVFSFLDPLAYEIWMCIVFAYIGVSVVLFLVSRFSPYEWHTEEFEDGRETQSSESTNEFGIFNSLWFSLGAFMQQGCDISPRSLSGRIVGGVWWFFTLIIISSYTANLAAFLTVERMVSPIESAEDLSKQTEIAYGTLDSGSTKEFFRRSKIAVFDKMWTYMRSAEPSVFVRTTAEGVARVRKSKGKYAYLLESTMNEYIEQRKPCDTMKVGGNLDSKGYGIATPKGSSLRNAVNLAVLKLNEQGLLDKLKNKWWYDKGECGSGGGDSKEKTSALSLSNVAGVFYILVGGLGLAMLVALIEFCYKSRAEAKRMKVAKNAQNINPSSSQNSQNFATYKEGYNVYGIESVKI

For the compound `O=S(=O)(N[C@@H]1Cc2ccc(Cn3cc(CO)c(C(F)(F)F)n3)cc2C1)C(F)(F)F`, the Cmax (in general, the peak of the concentration-time curve) in [1] was 120 nM. Further, in [2], the Papp B→A was 26.4 ×10⁻⁶ cm/s. Further, the clearance in [3] was less than 12 µL/min/mg; in [4], less than 12 µL/min/mg; in data set [6] it was 1.9 mL/min/kg. Moreover, the pEC50 (usually the negative decadic logarithm of the EC50, by convention in mol/L) at Glutamate receptor 2 is 5.60. Moreover, the half-life – broadly, the time in which the quantity being followed falls by half – in data set [5] is 7.4 h. In data set [7], the Vd came out at 1 L/kg. In addition, in data set [8], the Papp A→B was found to be 16.9 ×10⁻⁶ cm/s. Besides, the solubility – broadly, the dissolved amount per volume that the medium holds – in [9] came to 84 µg/mL (≈ 189 µM). Besides, the bioavailability – broadly, the share of a dose that reaches the circulation, judged against a reference dose that is usually intravenous – in data set [10] came out at 100%. Moreover, the Stability in the data set with Hepatocyte was less than 6 µL/min. Turning to `CC(C)S(=O)(=O)N[C@H]1Cc2ccc(Cn3cc(CF)c(C(F)(F)F)n3)cc2C1`, the pEC50 at Glutamate receptor 2 is 5.90. For `CC(C)S(=O)(=O)N[C@H]1Cc2ccc(Cn3cc(CO)c(C(F)(F)F)c3)cc2C1`, the pEC50 at Glutamate receptor 2 is 6.10. This pEC50 lies 0.20 log units higher than the previous one. Same read-out and setting: the same measure for `CC(C)S(=O)(=O)NC1CCc2cc(Cn3cc(CO)c(C(F)(F)F)n3)ccc21` (stereo not given): 7.00. On the same count and under the same terms, the same measure for `O=S(=O)(N[C@H]1Cc2ccc(Cn3cc(CO)c(C(F)(F)F)n3)cc2C1)C(F)(F)F`: 5.30.

Take `CCNCc1cn(CC(=O)Nc2sc3c(c2C(N)=O)CCCC3)nc1C(F)(F)F`: the pEC50 on Glutamate receptor 2 is 6.10. The same compound showed a half-life in data set [5] of 1.1 h. `NC(=O)c1c(NC(=O)Cn2cc(CO)c(C(F)(F)F)n2)sc2c1CCCC2` showed a pEC50 on Glutamate receptor 2 of 6.40. In addition, the concentration in solution in data set [9] (solubility) came to 20 µg/mL (≈ 49.7 µM). `CN(C)S(=O)(=O)N[C@@H]1Cc2ccc(Cn3cc(CO)c(C(F)(F)F)n3)cc2C1`: on Glutamate receptor 2, the pEC50 was 6.00. Turning to `CC(C)S(=O)(=O)N[C@H]1Cc2ccc(Cn3cc(CO)c(C(F)(F)F)n3)cc2C1`, the Papp B→A in data set [2] was 29 ×10⁻⁶ cm/s. Further, the microsomal CLint (in general, a measure of how fast metabolising enzymes remove a compound, apart from limits set by blood flow) is 31 µL/min/mg in [3] and 23 µL/min/mg in data set [4]. This compound also showed a pEC50 on Glutamate receptor 2 of 6.30. The Papp A→B in data set [8] stood at 12.8 ×10⁻⁶ cm/s. `CCS(=O)(=O)N[C@H]1Cc2ccc(Cn3cc(CO)c(C(F)(F)F)n3)cc2C1`: the pEC50 on Glutamate receptor 2 is 6.40.

In turn, `CC(C)S(=O)(=O)N[C@H]1Cc2ccc(Cn3ncc(CO)c3C(F)(F)F)cc2C1` gave a pEC50 at Glutamate receptor 2 of 5.40. On Glutamate receptor 2, `O=S(=O)(NC1CCc2cc(Cn3cc(CO)c(C(F)(F)F)n3)ccc21)C1CC1` (stereo not given) had a pEC50 of 6.80. Still for that read-out and setting: the same measure for `CC(C)S(=O)(=O)N[C@H]1Cc2ccc(Cn3nc(C(F)(F)F)c4c3CCCC4)cc2C1`: 5.90; for `CC(C)S(=O)(=O)N[C@@H]1Cc2ccc(Cn3cc(CO)c(C(F)(F)F)n3)cc2C1`: 6.40.

The compound `CC(C)S(=O)(=O)NC[C@H](C)c1ccc(-n2cc(CO)c(C(F)(F)F)n2)cc1` registered a bioavailability in data set [11] of 3.2%. Besides, the Papp B→A in data set [2] came out at 28.7 ×10⁻⁶ cm/s. Also, the microsomal CLint in data set [3] and in data set [4] was less than 12 µL/min/mg in each case. Besides, the clearance in data set [12] turned out to be 49.7 mL/min/kg. Further, the Papp A→B in data set [8] was 20.6 ×10⁻⁶ cm/s. For the same compound, the half-life in [13] is 1 h.

Turning to `COc1ccccc1S(=O)(=O)NC1CCc2cc(Cn3cc(CO)c(C(F)(F)F)n3)ccc21` (stereo not given), on Glutamate receptor 2, the pEC50 was 5.70. The same measure, in the same setting: for `CC(C)S(=O)(=O)NC1Cc2ccc(-n3cc(CO)c(C(F)(F)F)n3)cc2C1` (racemic) the value was less than 4.50; for `CCn1nc(C(F)(F)F)cc1Cc1ccc2c(c1)C[C@@H](NS(=O)(=O)C(C)C)C2`, 5.90. For `CC(C)S(=O)(=O)N[C@H]1Cc2ccc(Cn3nc(C(F)(F)F)cc3C(F)(F)F)cc2C1`, at Glutamate receptor 2, the pEC50 is 7.00. For the same compound, the solubility in data set [9] was less than 1 µg/mL. With `Cn1cc(S(=O)(=O)NC2CCc3cc(Cn4cc(CO)c(C(F)(F)F)n4)ccc32)c(C(F)(F)F)n1` (stereo not given), the pEC50 at Glutamate receptor 2 is 5.90. Same read-out and setting: for `CC(C)S(=O)(=O)N[C@H]1Cc2ccc(Cc3ccc(C(F)(F)F)o3)cc2C1` the value was 6.00; for `CS(=O)(=O)NC1CCc2cc(Cn3cc(CO)c(C(F)(F)F)n3)ccc21` (stereo not given), 6.30; for `O=S(=O)(N[C@@H]1Cc2ccc(Cn3cc(CO)c(C(F)(F)F)n3)cc2C1)C1CC1`, 5.60. As to `CC(C)S(=O)(=O)N[C@H]1Cc2ccc(Cn3cc(CCO)c(C(F)(F)F)n3)cc2C1`, the pEC50 at Glutamate receptor 2 is 5.90. Against the preceding compound, the pEC50 is 0.30 log units higher.

For the compound `CS(=O)(=O)N[C@H]1Cc2ccc(Cn3cc(CO)c(C(F)(F)F)n3)cc2C1`, the negative logarithm of the EC50 (pEC50) at Glutamate receptor 2 was 5.10. On the same count and under the same terms, for `CC(C)S(=O)(=O)N[C@H]1Cc2ccc(Cn3nc(C(F)(F)F)c4c3CCNC4)cc2C1` the value was 5.80.
